This is an account of results in ChEMBL document CHEMBL4402563, “Preclinical Optimization of gp120 Entry Antagonists as anti-HIV-1 Agents with Improved Cytotoxicity and ADME Properties through Rational Design, Synthesis, and Antiviral Evaluation” (J Med Chem, 2020).

Series [1] deals with T1, CYP3A (Homo sapiens, UniProt P08684+P20815+P24462+Q9HB55). Put plainly: Inhibition of CYP3A in human liver microsomes using testosterone as substrate preincubated for 5 mins followed by NADPH addition and measured for 10 to 30 mins by LC-MS/MS analysis. In kind it is ADME. To be noted: probe testosterone. In outline: (§1)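 Inhibition was screened in a panel of eight CYP450 isoforms, with test concentrations escalated up to 100 μM.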
On the technique in general: Liver microsomes are vesicles of endoplasmic reticulum, rich in cytochrome P450 enzymes.

A further series concerns the target Cytochrome P450 2C19 (Homo sapiens, UniProt P33261). The experiment in a line: Inhibition of CYP2C19 in human liver microsomes using S-mephenytoin as substrate preincubated for 5 mins followed by NADPH addition and measured for 10 to 30 mins by LC-MS/MS analysis. In kind it is ADME. In outline:
as §1

Series [2] is described as follows: Apparent permeability from apical to basolateral side in human Caco2 cells at 5 uM preincubated with vals-podar for 30 mins and measured for 120 mins by LC-MS/MS analysis. In kind it is ADME, cell-based. To be noted: Caco-2, with valspodar (printed as vals-podar; concentration not stated). The gist of the method: (§2)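 Bidirectional Caco-2 transport run with the P-gp inhibitor valspodar at 1 μM. Papp is given as ×10−6 cm/sec for each direction, and the efflux ratio is taken from B-to-A over A-to-B.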
For orientation: Caco-2 monolayers are a common model of the intestinal barrier.

Series [3] in a line: Apparent permeability from basolateral side to apical side in human Caco2 cells at 5 uM measured for 120 mins by LC-MS/MS analysis. In kind it is ADME, cell-based. To be noted: caco-2, 2 h.
Series [4] is described as follows: Solubility of compound in pH 7.4 PBS buffer at 1 mg incubated for overnight by LC-MS/MS analysis. It counts as physicochemical. To be noted: in vitro. In outline: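 Aqueous solubility was measured in phosphate buffer at pH 7.4 and reported in mg/mL.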
Series [5] is described as follows: Apparent permeability from apical to basolateral side in human Caco2 cells at 5 uM measured for 120 mins by LC-MS/MS analysis. In kind it is ADME, cell-based. The settings on record: caco-2, 2 h.
Series [6] can be described thus: Metabolic stability in human liver microsomes assessed as parent compound remaining at 3 uM preincubated for 3 mins followed by NADPH addition and measured up to 120 mins by LC-MS/MS analysis. It counts as ADME, Microsome. The settings on record: read-out: Stability.
A short description of series [7]: Half life in human liver microsomes at 3 uM preincubated for 3 mins followed by NADPH addition and measured up to 120 mins by LC-MS/MS analysis. To be noted: 2 h. It counts as ADME, Microsome.
The subject of the next series is TZM. Put plainly: Cytotoxicity against human TZM-bl cells incubated for 3 days by MTS assay. To be noted: 72 h. It counts as cell-based. A general note: Tetrazolium dyes change colour on reduction, which living cells bring about.
The target in a further series is Cytochrome P450 2D6 (Homo sapiens, UniProt P10635). The experiment in a line: Inhibition of CYP2D6 in human liver microsomes using bufuralol as substrate preincubated for 5 mins followed by NADPH addition and measured for 10 to 30 mins by LC-MS/MS analysis. In kind it is ADME. In outline: as §1
A further series deals with T2, Cytochrome P450 1A2 (Homo sapiens, UniProt P05177).
T2 sequence (P05177 whole entry): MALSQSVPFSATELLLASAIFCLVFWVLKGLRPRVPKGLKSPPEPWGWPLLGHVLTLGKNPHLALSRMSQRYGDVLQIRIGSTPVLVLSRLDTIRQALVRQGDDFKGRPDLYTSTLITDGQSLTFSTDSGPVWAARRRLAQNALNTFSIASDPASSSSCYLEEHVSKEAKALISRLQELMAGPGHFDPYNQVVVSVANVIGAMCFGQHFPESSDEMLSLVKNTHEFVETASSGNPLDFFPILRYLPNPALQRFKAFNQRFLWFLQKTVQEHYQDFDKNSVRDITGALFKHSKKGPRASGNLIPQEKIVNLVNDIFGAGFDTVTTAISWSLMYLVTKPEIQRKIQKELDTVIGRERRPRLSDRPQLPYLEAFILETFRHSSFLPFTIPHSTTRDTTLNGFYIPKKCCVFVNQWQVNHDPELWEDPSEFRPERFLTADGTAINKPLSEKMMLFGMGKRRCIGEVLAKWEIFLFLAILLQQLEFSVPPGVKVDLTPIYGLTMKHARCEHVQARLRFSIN
Put plainly: Inhibition of CYP1A2 in human liver microsomes using phenacetin as substrate preincubated for 5 mins followed by NADPH addition and measured for 10 to 30 mins by LC-MS/MS analysis. In kind it is ADME. In outline: as §1

The next series concerns the target T3, Cytochrome P450 2C8 (Homo sapiens, UniProt P10632).
T3 sequence (P10632 whole entry): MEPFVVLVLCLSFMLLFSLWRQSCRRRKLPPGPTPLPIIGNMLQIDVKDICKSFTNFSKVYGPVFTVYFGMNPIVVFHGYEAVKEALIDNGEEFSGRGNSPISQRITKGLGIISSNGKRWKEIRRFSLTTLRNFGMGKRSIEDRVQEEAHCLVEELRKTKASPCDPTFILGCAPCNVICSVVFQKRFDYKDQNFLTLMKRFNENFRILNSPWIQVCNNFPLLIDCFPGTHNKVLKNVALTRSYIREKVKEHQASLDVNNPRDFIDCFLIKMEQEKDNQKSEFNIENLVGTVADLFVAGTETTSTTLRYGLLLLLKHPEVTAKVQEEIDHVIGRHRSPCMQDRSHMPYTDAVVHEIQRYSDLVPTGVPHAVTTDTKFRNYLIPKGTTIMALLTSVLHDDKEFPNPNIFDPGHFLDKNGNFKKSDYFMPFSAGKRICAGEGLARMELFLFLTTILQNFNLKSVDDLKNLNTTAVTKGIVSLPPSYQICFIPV
The experiment in a line: Inhibition of CYP2C8 in human liver microsomes using amodiaquine as substrate preincubated for 5 mins followed by NADPH addition and measured for 10 to 30 mins by LC-MS/MS analysis. It counts as ADME. The gist of the method:
as §1

Series [8] is described as follows: Intrinsic clearance in human liver microsomes at 3 uM preincubated for 3 mins followed by NADPH addition and measured up to 120 mins by LC-MS/MS analysis. It counts as ADME, Microsome. The settings on record: 2 h.
For series [9], the target named is T1, CYP3A. Put plainly: Inhibition of CYP3A in human liver microsomes using midazolam as substrate preincubated for 5 mins followed by NADPH addition and measured for 10 to 30 mins by LC-MS/MS analysis. To be noted: probe midazolam. In kind it is ADME. In outline:
as §1

A short description of series [10]: Apparent permeability from basolateral side to apical side in human Caco2 cells at 5 uM preincubated with vals-podar for 30 mins and measured for 120 mins by LC-MS/MS analysis. In kind it is ADME, cell-based. To be noted: Caco-2, with valspodar (printed as vals-podar; concentration not stated). The gist of the method: as §2
Series [11] can be described thus: Protein binding in human plasma at 5 uM measured for 4 hrs by LC-MS/MS analysis. In kind it is ADME, cell-free.
A further series addresses T4, Cytochrome P450 2B6 (Homo sapiens, UniProt P20813).
T4 sequence (P20813 whole entry): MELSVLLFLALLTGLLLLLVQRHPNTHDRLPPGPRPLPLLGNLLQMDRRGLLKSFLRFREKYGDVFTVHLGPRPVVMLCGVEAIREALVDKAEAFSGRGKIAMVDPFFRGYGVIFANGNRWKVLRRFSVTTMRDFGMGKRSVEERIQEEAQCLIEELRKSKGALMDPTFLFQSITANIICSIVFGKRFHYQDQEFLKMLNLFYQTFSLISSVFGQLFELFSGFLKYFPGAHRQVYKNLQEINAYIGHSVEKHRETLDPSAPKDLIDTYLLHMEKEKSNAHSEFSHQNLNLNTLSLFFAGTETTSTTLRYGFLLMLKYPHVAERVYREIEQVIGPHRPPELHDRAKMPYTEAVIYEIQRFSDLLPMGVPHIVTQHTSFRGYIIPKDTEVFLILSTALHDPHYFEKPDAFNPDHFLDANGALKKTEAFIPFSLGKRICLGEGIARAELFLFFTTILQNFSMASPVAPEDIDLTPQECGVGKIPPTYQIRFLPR
The experiment in a line: Inhibition of CYP2B6 in human liver microsomes using bupropion as substrate preincubated for 5 mins followed by NADPH addition and measured for 10 to 30 mins by LC-MS/MS analysis. In kind it is ADME. In outline: as §1

Series [12] in a line: Cytotoxicity against dog Cf2Th-CCR5 cells infected with CD4-dependent pseudovirus HIV1 ADA incubated for 48 hrs by MTS assay.
Another series has as its target Cytochrome P450 2C9 (Homo sapiens, UniProt P11712). The experiment in a line: Inhibition of CYP2C9 in human liver microsomes using diclofenac as substrate preincubated for 5 mins followed by NADPH addition and measured for 10 to 30 mins by LC-MS/MS analysis. It counts as ADME. In outline: as §1

The structures appear in SMILES notation. In brackets after ≈: the same amount, converted by molar mass.

Cytochrome P450 2C19, sequence (P33261 whole entry): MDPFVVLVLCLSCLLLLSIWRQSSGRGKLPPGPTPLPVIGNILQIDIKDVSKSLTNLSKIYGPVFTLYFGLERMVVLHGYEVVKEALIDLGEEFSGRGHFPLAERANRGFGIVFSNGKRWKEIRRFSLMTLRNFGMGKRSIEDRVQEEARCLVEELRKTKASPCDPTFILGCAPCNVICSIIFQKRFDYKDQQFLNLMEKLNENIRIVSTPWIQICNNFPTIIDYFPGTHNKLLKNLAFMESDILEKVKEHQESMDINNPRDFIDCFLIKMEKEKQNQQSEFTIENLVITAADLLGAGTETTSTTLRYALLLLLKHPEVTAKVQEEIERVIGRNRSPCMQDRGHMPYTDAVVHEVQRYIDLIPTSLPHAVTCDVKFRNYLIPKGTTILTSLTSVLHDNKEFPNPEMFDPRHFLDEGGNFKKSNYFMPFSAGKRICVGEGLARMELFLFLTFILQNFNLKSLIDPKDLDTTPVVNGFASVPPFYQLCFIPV
Cytochrome P450 2C9, sequence (P11712 whole entry): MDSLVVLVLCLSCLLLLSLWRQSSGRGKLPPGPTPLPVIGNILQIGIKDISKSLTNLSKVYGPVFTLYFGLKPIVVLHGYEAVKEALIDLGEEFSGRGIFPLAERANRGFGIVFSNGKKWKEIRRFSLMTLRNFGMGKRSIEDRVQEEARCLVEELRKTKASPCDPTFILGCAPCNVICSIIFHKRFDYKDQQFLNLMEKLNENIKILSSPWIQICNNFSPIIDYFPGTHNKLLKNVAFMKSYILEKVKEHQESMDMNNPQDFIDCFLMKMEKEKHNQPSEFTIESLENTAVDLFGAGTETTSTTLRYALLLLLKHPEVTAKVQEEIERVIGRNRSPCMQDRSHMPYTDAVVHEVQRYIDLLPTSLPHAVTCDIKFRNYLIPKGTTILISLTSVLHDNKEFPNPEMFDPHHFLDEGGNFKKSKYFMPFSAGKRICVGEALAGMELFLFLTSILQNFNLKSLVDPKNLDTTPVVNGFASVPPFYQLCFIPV
Cytochrome P450 2D6, sequence (P10635 whole entry): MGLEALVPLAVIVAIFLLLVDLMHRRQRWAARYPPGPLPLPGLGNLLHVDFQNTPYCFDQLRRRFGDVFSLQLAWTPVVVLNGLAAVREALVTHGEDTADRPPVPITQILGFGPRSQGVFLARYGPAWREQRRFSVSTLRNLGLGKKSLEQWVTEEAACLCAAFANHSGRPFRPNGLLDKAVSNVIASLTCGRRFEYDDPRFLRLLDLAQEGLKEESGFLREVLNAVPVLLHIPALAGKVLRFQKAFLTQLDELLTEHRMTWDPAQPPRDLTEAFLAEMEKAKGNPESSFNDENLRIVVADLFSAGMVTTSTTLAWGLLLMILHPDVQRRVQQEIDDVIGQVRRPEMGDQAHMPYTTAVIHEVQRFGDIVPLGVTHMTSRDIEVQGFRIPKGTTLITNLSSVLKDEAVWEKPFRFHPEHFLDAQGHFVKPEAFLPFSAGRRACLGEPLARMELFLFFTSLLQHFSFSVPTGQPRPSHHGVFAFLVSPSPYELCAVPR

In the case of `Cc1cc(-c2ccc(C(F)(F)F)cn2)[nH]c1C(=O)N[C@@H](CN)c1ncc(CO)s1`, the IC50 – broadly, the midpoint of a concentration-inhibition curve – was above 62.2 µM against CYP3A [1]; above 100 µM against Cytochrome P450 2C19; above 100 µM at Cytochrome P450 2D6; 70.1 µM against Cytochrome P450 1A2; above 100 µM on Cytochrome P450 2C8; above 100 µM on CYP3A [9]. Further, the IC50 against Cytochrome P450 2B6 is 85.4 µM; against Cytochrome P450 2C9, above 100 µM. In addition, the apparent permeability from apical to basolateral (Papp A→B) – broadly, how fast a substance crosses the layer from the apical side – at 2 h, 5 µM in [2] came out at 14 ×10⁻⁶ cm/s. The Papp (commonly a coefficient for how fast a substance crosses the barrier) worked out at 20.3 ×10⁻⁶ cm/s in [3] and 6.51 ×10⁻⁶ cm/s in series [5]. The solubility (as a rule, the concentration that dissolves in the medium under given conditions) in [4] amounted to 734 µg/mL (≈ 1730 µM). The remaining at 2 h, 3 µM in series [6] was found to be 93.5%. The t1/2 in series [7] was above 2 h. Moreover, in the series with TZM, the 50% cytotoxic concentration (CC50) (in general, the concentration that lowers cell viability or growth by half) worked out at 109 µM. This compound yielded a CLH in series [8] below 11.6 µL/min/mg. In addition, the Papp B→A (in general, the apparent permeability from the basolateral to the apical side of a cell layer) at 2 h, 5 µM in series [10] turned out to be 10.5 ×10⁻⁶ cm/s. In series [11], this compound showed a PPB of 99.2%. The Activity result in series [12] is “Non-Toxic”.
